Sampled rows, rich in hits. Any-hit rate of the full collection: about 2.3%.
NadD block = inhibitors of Staphylococcus aureus NadD; purified NadD enzyme, colorimetric absorbance read-out; inhibition, % at 20 µM; actives 0.78% (n = 360,000); in the data active = inhibition above about 26%
STEP block = inhibitors of human striatal-enriched phosphatase STEP; P54829; recombinant STEP, OMFP fluorogenic substrate, fluorescence; inhibition, % at 20 µM; actives 0.25% (n = 360,000); AID 588621;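 active = inhibition at 20 µM, scaled per plate between control wells, above about 37%, limit read from the data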;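 also: 0% = DMSO with enzyme and substrate and 100% = substrate only without enzyme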
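Test system: STEP tyrosine phosphatase / Reagent: OMFP at 25 µM / Doses: 20 µM, 1% DMSO / Read-out: percent inhibition scaled to no-enzyme and uninhibited-enzyme controls, plate-pattern corrected / Detection: FITC-channel fluorescence of OMFP product / Medium: Bis-Tris buffer pH 6.0, 2.5 mM DTT, 0.005% Tween 20 / Schedule: 20 min at room temperature, dark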
Scp-1 inhibitor = blocks human Scp-1 phosphatase activity | Q9GZU7 | Recombinant Scp1, phosphopeptide, malachite green phosphate absorbance | inhibition, % at 20 µM | actives 0.88% (n = 340,000) | AID 493091;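 active = inhibition above about 50% at 20 µM, limit read from the data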;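 also: plate controls were DMSO wells with enzyme for no effect and wells lacking enzyme for full effect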
Target sequence (Q9GZU7 76-261 limits assumed): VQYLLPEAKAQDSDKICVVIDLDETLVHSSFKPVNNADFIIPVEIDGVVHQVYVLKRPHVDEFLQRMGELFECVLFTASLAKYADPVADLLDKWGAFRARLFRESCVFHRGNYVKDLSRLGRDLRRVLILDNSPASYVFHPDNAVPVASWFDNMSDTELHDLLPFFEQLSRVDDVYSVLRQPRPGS
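Material: truncated SCP-1 phosphatase (76-261aa) / Buffer or medium: 50 mM Tris acetate pH 5.5, 0.005% Tween-20, 10 mM MgCl2 / Compound dosing: one concentration, 20 µM, with 1.0% DMSO / Incubation: 45 min room-temperature reaction, 5 min colour, 30 min stabiliser / Detection: colorimetric free-phosphate detection, absorbance 630 nm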
LMPTP inh = LMPTP (human) inhibition; inhibition, % at 20 µM; P24666; recombinant LMPTP-A, OMFP fluorogenic substrate, fluorescence intensity; actives 0.22% (n = 360,000);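 active = compounds that cut the enzyme signal by at least half of the control window in the single-dose screen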;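 also: plate controls were DMSO wells with enzyme plus substrate for no effect and substrate without enzyme for full effect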
Target sequence (P24666 whole entry, looked up): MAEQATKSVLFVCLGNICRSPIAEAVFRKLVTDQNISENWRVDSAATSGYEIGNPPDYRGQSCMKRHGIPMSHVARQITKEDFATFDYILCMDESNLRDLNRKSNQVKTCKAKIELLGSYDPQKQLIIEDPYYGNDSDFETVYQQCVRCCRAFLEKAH
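material = LMPTP-A | quantity = 0.625 nM enzyme | reagent = OMFP substrate, 400 µM final | buffer or medium = Bis-Tris pH 6.0, DTT, detergent | detection = endpoint fluorescence intensity from OMFP dephosphorylation | dosing = single 20 µM dose | read-out basis = % inhibition relative to no-enzyme and uninhibited control wells | control set = no-enzyme and uninhibited controls | timing = 50 min at room temperature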
SUMO1 PPI mod = alters human SUMO1 binding to SIM partners; SUMO1 binding to a labelled peptide, TR-FRET, 1 h; actives 0.33% (n = 360,000); inhibition, % at 20 µM; in the data active = inhibition above about 37%
Target sequence (P63165 whole entry, looked up): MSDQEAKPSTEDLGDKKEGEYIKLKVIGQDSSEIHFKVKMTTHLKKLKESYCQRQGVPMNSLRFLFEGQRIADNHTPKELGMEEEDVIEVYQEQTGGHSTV
DNMT1 block = inhibitors of human DNMT1; AID 588458; DNMT1 molecular beacon, Hinp1I cleavage, fluorescence; inhibition (reported as % activation of signal), % at 10 µM; actives 0.83% (n = 360,000); in the data active = inhibition above about 50%
Beacon interf DR = shows spectral interference in the DNMT1 beacon assay; molecular beacon fluorescence, spectral interference counter-screen; IC50, µM; shares compounds with DNMT1 block; 200 tested, under 10 active; AID 602382
DNMT1 confirm = DNMT1 inhibition confirmation, single concentration; shares compounds with DNMT1 block; DNMT1 molecular beacon HinP1I cleavage, fluorescence; inhibition, % at 10 µM; actives 8% (n = 2,300); AID 602385;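 active = average inhibition of at least 30% in the single-concentration confirmation test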
Beacon interf = shows spectral interference in the DNMT1 beacon assay | shares compounds with DNMT1 block | DNMT1 molecular beacon spectral interference counterscreen, fluorescence 485/520 | activation (fluorescence interference), % at 10 µM | actives 1% (n = 2,300) | AID 602387;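 active = activation of at least 30% at 10 µM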;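 also: DNMT1 catalytic domain with a HinP1I cleavage step and a FAM/dabcyl DNA beacon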
STEP inh conf = STEP (human) phosphatase inhibition, single concentration confirmation. shares compounds with STEP block. recombinant STEP, OMFP fluorogenic substrate, fluorescence. inhibition, % at 20 µM. actives 32% (n = 520). AID 623866;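 also: 0% = enzyme with substrate plus DMSO and 100% = substrate without enzyme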
NadD inh conf = confirmation of Staphylococcus aureus NadD inhibitors; shares compounds with NadD block; inhibition, % at 20 µM; actives 13% (n = 2,000); purified S. aureus NadD, colorimetric enzyme assay; in the data active = inhibition mostly above about 42%, no sharp cut-off; inactive = mostly below about 42%
* hit, by the source's call; · = no result given. Unless noted, no rule for the calls is given here.

SMILES	NadD block	STEP block	Scp-1 inhibitor	LMPTP inh	SUMO1 PPI mod	DNMT1 block	DNMT1 confirm	Beacon interf	NadD inh conf	others
COC(=O)C1CCN(C(=O)c2cc(-c3ccco3)nc3ccccc23)CC1	32*	6	70*	47	12	86*	50*	3	56*	Beacon interf DR=>99
CCOc1ccc(OCC)c(NC(=O)CCSCCc2ccccn2)c1	-1	97*	0	0	3	89*	1	5	·	STEP inh conf=0
O=c1cc(-c2ccccc2)nc2nc(-c3ccco3)[nH]n12	3	86*	-1	51*	54*	104*	-2	4	·	STEP inh conf=0
O=C(O)c1cccc(S(=O)(=O)NNc2ccccc2C(F)(F)F)c1	3	44*	28	6	88*	9	·	·	·	STEP inh conf=9
Cc1cc2cc(CNC(=S)NCc3ccccc3)ccc2n1C	52*	5	3	19	-4	77*	2	2	-10
CCN(CC)S(=O)(=O)c1ccc(N2CCN(C)CC2)c(NC(=O)c2cc(=O)c3ccccc3o2)c1	-7	-1	-3	2	-19	2	·	·	·
CN(CC(=O)Nc1cc(Cl)ccc1C#N)C1CCS(=O)(=O)C1 (configuration not stated)	-3	-2	-10	-1	-1	4	·	·	·
CC1Cc2ccccc2N1C(=S)NC(=O)c1ccc(Cl)cc1Cl (configuration not stated)	2	0	-13	0	3	-1	·	·	·
CC(=O)Nc1cc(-c2cccc(C(=O)NCCO)c2)cn2c(-c3ccc(F)c(Cl)c3)cnc12	-8	0	·	-1	-4	-4	·	·	·
Cc1cc2nc(-c3ccc(SCC(=O)Nc4ccc(S(=O)(=O)N5CCCC5)cc4)nc3)[nH]c2cc1C	40*	-3	-5	5	-4	66*	-7	-13	11
CN(C)c1ccc(C(CNS(=O)(=O)c2ccc3ccccc3c2)c2c[nH]c3ccccc23)cc1 (configuration not stated)	22	4	4	5	-4	-37	·	·	·
CCNc1ccc(Br)cc(C(=O)/C=C/c2ccc3c(c2)OCO3)c1=O	52*	4	6	54*	22	89*	1	1	25
Cc1ccc(NC(=O)CN2C(=O)S/C(=C\c3cccn3-c3cccc(C(=O)O)c3)C2=O)c(C)c1	40*	71*	84*	48	9	85*	69*	-5	5	Beacon interf DR=>99
CC(C)c1ccc(NC(=S)N2CCCC(c3ccc(F)cc3)=N2)cc1	-2	4	-18	5	-3	-2	·	·	·
CCC1CCCCN1S(=O)(=O)c1ccc(C(=O)N(CCCN(C)C)c2nc3cc4c(cc3s2)OCO4)cc1 (configuration not stated)	-2	1	0	0	15	-1	·	·	·
COc1ccc(/C=C(\C#N)c2nc3ccc(C)cc3[nH]2)cc1Oc1ccc(C(F)(F)F)cc1[N+](=O)[O-]	32*	-1	-17	-2	-3	52*	5	-5	-20
O=C(N/N=C/c1cccc(F)c1)c1cc(-c2ccco2)nc2ccccc12	52*	16	81*	56*	22	97*	68*	2	81*	Beacon interf DR=>99
COC(=O)c1ccc2nc(C3CCCCC3)c(Cc3ccc(C)cc3)n2c1	2	0	·	2	0	2	·	·	·
COc1cc(NC(=O)CN(C)S(=O)(=O)c2ccc3c(c2)CC(C)N3C(C)=O)cc(OC)c1 (configuration not stated)	1	0	-7	-2	5	4	·	·	·
Cc1ccc(NC(=O)COc2ccc(/C=C3/SC(=Nc4ccccc4)N(Cc4cccnc4)C3=O)cc2)cc1	40*	0	7	-1	-3	61*	-1	-8	3
COc1ccc(/C=N/NC(=O)c2nc(Cl)c(Cl)c(N)c2Cl)cc1COc1ccc(F)cc1F	53*	3	13	3	2	53*	9	0	4
COCCNC(=O)C1(C)CCCN(C(=O)c2ccc3snnc3c2)C1 (configuration not stated)	0	-1	·	-2	1	-3	·	·	·
O=C(C1=C(O)C(=O)N(c2nc3ccc(Cl)cc3s2)C1c1ccco1)c1ccco1 (configuration not stated)	56*	28	64*	60*	40*	90*	12	4	51*
Cc1cc[n+](CC(=O)c2ccc(NC(=O)c3ccccc3)cc2)c2ccccc12	37*	-1	2	8	-23	53*	2	1	-16
Cc1nn(CC(=O)Nc2ccc3c(c2)nc2n3CCN(C3CCCCC3)C2)c(=O)c2ccccc12	32*	3	-7	25	1	80*	0	1	13
SMILES	NadD block	STEP block	Scp-1 inhibitor	LMPTP inh	SUMO1 PPI mod	DNMT1 block	DNMT1 confirm	Beacon interf	NadD inh conf	others
Cc1ccc(Cc2cnc(NC(=O)/C(C#N)=C/c3ccc(-c4ccc([N+](=O)[O-])cc4)o3)s2)cc1	48*	6	-5	3	-17	52*	1	6	4
COCCn1c(-c2ccc(-c3ccc([N+](=O)[O-])cc3Br)o2)nc2c1c(=O)[nH]c(=O)n2CC(C)C	44*	0	-7	4	-8	70*	-1	-1	6
COCC(=O)Nc1ccccc1C(=O)Nc1ccc(OC)cc1	9	0	-5	-1	-2	2	·	·	·
COc1ccc(N(C(=O)C(C)C)S(=O)(=O)c2cccs2)cc1	-4	44*	-6	-1	-1	-2	·	·	·	STEP inh conf=10
Cc1c(/C=N\NC(=O)c2cccc(F)c2)cnn1C	1	2	-8	-2	0	4	·	·	·
C=CCn1c(COc2cccc(C)c2)nnc1SCC(=O)NC(=O)NCc1ccco1	12	3	46	5	0	12	·	·	·
COc1ccc(-c2noc(CCC(=O)N3CCC(c4cc(C)ccc4C)CC3)n2)cc1	-3	5	-7	9	1	50	0	0	·
Cc1ccc(C(CCN(Cc2ccccc2)C(=O)c2ccco2)c2ccco2)cc1 (configuration not stated)	38*	2	10	5	3	56*	17	-1	37
CN(C)N1C(N)=C(C#N)C(c2ccc(Br)cc2)C2=C1CC(C)(C)CC2=O (configuration not stated)	3	-3	-3	0	-4	0	·	·	·
Cc1ccc(NC(=O)CCSc2nnc(-c3ccco3)o2)cc1	-4	-3	-5	0	-1	1	·	·	·

Compound activity from PubChem.
